Experimental data as given in ChEMBL document CHEMBL4680175, “Sulfonamide-based ring-fused analogues for CAN508 as novel carbonic anhydrase inhibitors endowed with antitumor activity: Design, synthesis, and in vitro biological evaluation” (Eur J Med Chem, 2020).
pIC50: −log10 of the molar value. Activity calls are given as the source filed them. No cut-off for these calls is given here.

Legend:
SW-620 = assay: Antitumor activity against human SW620 cells assessed as cell growth inhibition at 10 uM incubated for 48 hrs by sulforhodamine B assay; format: functional; details: read-out: GI
Method in brief: (§1)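 NCI one-dose screen: 57-cell-line panel exposed at 10 μM for 48 h, Drug Evaluation Branch protocol. Growth and viability read by sulforhodamine B; data given as percent growth inhibition from the mean-graph of percent growth of treated cells.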

OVCAR-5 = assay: Antitumor activity against human OVCAR-5 cells assessed as cell growth inhibition at 10 uM incubated for 48 hrs by sulforhodamine B assay; format: functional; details: read-out: GI
Method in brief: (§2)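 NCI Drug Evaluation Branch protocol: primary single-dose screen at 10 μM across a 57-line human cancer panel. Drug exposure is 48 h. Cell growth and viability are read by sulforhodamine B assay. Data are given as a mean graph of percent growth of treated cells and reported as percentage growth inhibition (GI%).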

786-0 = assay: Antitumor activity against human 786-0 cells assessed as cell growth inhibition at 10 uM incubated for 48 hrs by sulforhodamine B assay; format: functional; details: read-out: GI; method in brief: as §2
OVCAR-4 = assay: Antitumor activity against human OVCAR-4 cells assessed as cell growth inhibition at 10 uM incubated for 48 hrs by sulforhodamine B assay; format: functional; details: read-out: GI; method in brief: as §2
M14 = assay: Antitumor activity against human M14 cells assessed as cell growth inhibition at 10 uM incubated for 48 hrs by sulforhodamine B assay; format: functional; details: read-out: GI; method in brief: as §2
A498 = assay: Antitumor activity against human A498 cells assessed as cell growth inhibition at 10 uM incubated for 48 hrs by sulforhodamine B assay; format: functional; details: read-out: GI; method in brief: as §2
MCF7 [1] = assay: Antiproliferative activity against human MCF7 cells measured after 48 hrs under normoxic condition by MTT assay; format: functional, cell-based; details: MCF7, 48 h
MDA-MB-435 = assay: Antitumor activity against human MDA-MB-435 cells assessed as cell growth inhibition at 10 uM incubated for 48 hrs by sulforhodamine B assay; format: functional; details: read-out: GI; method in brief: as §2
HT-29 = assay: Antitumor activity against human HT-29 cells assessed as cell growth inhibition at 10 uM incubated for 48 hrs by sulforhodamine B assay; format: functional; details: read-out: GI; method in brief: as §2
TK-10 = assay: Antitumor activity against human TK-10 cells assessed as cell growth inhibition at 10 uM incubated for 48 hrs by sulforhodamine B assay; format: functional; details: read-out: GI; method in brief: as §1
EKVX = assay: Antitumor activity against human EKVX cells assessed as cell growth inhibition at 10 uM incubated for 48 hrs by sulforhodamine B assay; format: functional; details: read-out: GI; method in brief: as §2
HL-60(TB) = assay: Antitumor activity against human HL-60(TB) cells assessed as cell growth inhibition at 10 uM incubated for 48 hrs by sulforhodamine B assay; format: functional; details: read-out: GI
Method in brief: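 Single-dose NCI-60-type screen of 57 human cancer cell lines at 10 μM under the NCI Drug Evaluation Branch protocol. Drugs exposed for 48 h; growth and viability read by sulforhodamine B assay. Data given as mean-graph percent growth of treated cells, expressed as percent growth inhibition.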

UACC-62 = assay: Antitumor activity against human UACC-62 cells assessed as cell growth inhibition at 10 uM incubated for 48 hrs by sulforhodamine B assay; format: functional; details: read-out: GI; method in brief: as §1
MCF7 [2] = assay: Antiproliferative activity against human MCF7 cells measured after 48 hrs under CoCl2-induced hypoxic condition by MTT assay; format: functional, cell-based; details: MCF7, 48 h
RXF 393 = assay: Antitumor activity against human RXF 393 cells assessed as cell growth inhibition at 10 uM incubated for 48 hrs by sulforhodamine B assay; format: functional; details: read-out: GI; method in brief: as §2
ACHN = assay: Antitumor activity against human ACHN cells assessed as cell growth inhibition at 10 uM incubated for 48 hrs by sulforhodamine B assay; format: functional; details: read-out: GI; method in brief: as §2
A549 = assay: Antitumor activity against human A549/ATCC cells assessed as cell growth inhibition at 10 uM incubated for 48 hrs by sulforhodamine B assay; format: functional; details: read-out: GI; method in brief: as §2
MDA-MB-468 [3] = assay: Antiproliferative activity against human MDA-MB-468 cells measured after 48 hrs under normoxic condition by MTT assay; format: functional, cell-based; details: MDA-MB-468, 48 h
CDK9/cyclin T1 = CDK9/cyclin T1 (Homo sapiens, UniProt P50750); assay: Inhibition of human full-length N-terminal GST/His6-tagged CDK9 (1 to 372 residues)/His6-tagged Cyclin-T1 (1 to 726 residues) expressed in sf9 cells using (YSPTSPS)2KK peptide as substrate in presence of [gamma33P]ATP
HCC 2998 = assay: Antitumor activity against human HCC2998 cells assessed as cell growth inhibition at 10 uM incubated for 48 hrs by sulforhodamine B assay; format: functional; details: read-out: GI; method in brief: as §2
SF-295 = assay: Antitumor activity against human SF295 cells assessed as cell growth inhibition at 10 uM incubated for 48 hrs by sulforhodamine B assay; format: functional; details: read-out: GI; method in brief: as §2
NCI-H23 = assay: Antitumor activity against human NCI-H23 cells assessed as cell growth inhibition at 10 uM incubated for 48 hrs by sulforhodamine B assay; format: functional; details: read-out: GI; method in brief: as §2
SR = assay: Antitumor activity against human SR cells assessed as cell growth inhibition at 10 uM incubated for 48 hrs by sulforhodamine B assay; format: functional; details: read-out: GI; method in brief: as §1
MDA-MB-468 [4] = assay: Antiproliferative activity against human MDA-MB-468 cells measured after 48 hrs under CoCl2-induced hypoxic condition by MTT assay; format: functional, cell-based; details: MDA-MB-468, 48 h
SF-268 = assay: Antitumor activity against human SF268 cells assessed as cell growth inhibition at 10 uM incubated for 48 hrs by sulforhodamine B assay; format: functional; details: read-out: GI; method in brief: as §2
SK-MEL-28 = assay: Antitumor activity against human SK-MEL-28 cells assessed as cell growth inhibition at 10 uM incubated for 48 hrs by sulforhodamine B assay; format: functional; details: read-out: GI; method in brief: as §2
HOP-92 = assay: Antitumor activity against human HOP92 cells assessed as cell growth inhibition at 10 uM incubated for 48 hrs by sulforhodamine B assay; format: functional; details: read-out: GI; method in brief: as §2
SNB-19 = assay: Antitumor activity against human SNB-19 cells assessed as cell growth inhibition at 10 uM incubated for 48 hrs by sulforhodamine B assay; format: functional; details: read-out: GI; method in brief: as §2
SK-OV-3 = assay: Antitumor activity against human SK-OV-3 cells assessed as cell growth inhibition at 10 uM incubated for 48 hrs by sulforhodamine B assay; format: functional; details: read-out: GI; method in brief: as §2
UACC-257 = assay: Antitumor activity against human UACC-257 cells assessed as cell growth inhibition at 10 uM incubated for 48 hrs by sulforhodamine B assay; format: functional; details: read-out: GI; method in brief: as §1
HCT-15 = assay: Antitumor activity against human HCT15 cells assessed as cell growth inhibition at 10 uM incubated for 48 hrs by sulforhodamine B assay; format: functional; details: read-out: GI; method in brief: as §2
COLO 205 = assay: Antitumor activity against human COLO205 cells assessed as cell growth inhibition at 10 uM incubated for 48 hrs by sulforhodamine B assay; format: functional; details: read-out: GI; method in brief: as §2
MCF7 [5] = assay: Induction of apoptosis in human MCF7 cells assessed as fold increase in apoptotic cells by Annexin V-FITC/propidium iodide staining based flow cytometric analysis relative to control; format: functional
MCF7 [6] = assay: Induction of cell cycle arrest in human MCF7 cells assessed as accumulation at G2/M phase at IC50 concentration incubated for 24 hrs by PI/RNase staining based flow cytometric analysis; format: functional
Method in brief: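 Cells were washed in ice-cold PBS, fixed in ice-cold 70% ethanol, treated with 100 µg/mL RNase and stained with 40 µg/mL PI. DNA content was read by flow cytometry, with sub-G1 compared against control.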

MCF7 [7] = assay: Induction of apoptosis in human MCF7 cells assessed as early apoptotic cells by Annexin V-FITC/propidium iodide staining based flow cytometric analysis (reference value: 0.47 %); format: functional
MCF7 [8] = assay: Induction of apoptosis in human MCF7 cells assessed as late apoptotic cells by Annexin V-FITC/propidium iodide staining based flow cytometric analysis (reference value: 0.29 %); format: functional

Chain of CDK9/cyclin T1 (O60563 whole entry, the tested form may be a part): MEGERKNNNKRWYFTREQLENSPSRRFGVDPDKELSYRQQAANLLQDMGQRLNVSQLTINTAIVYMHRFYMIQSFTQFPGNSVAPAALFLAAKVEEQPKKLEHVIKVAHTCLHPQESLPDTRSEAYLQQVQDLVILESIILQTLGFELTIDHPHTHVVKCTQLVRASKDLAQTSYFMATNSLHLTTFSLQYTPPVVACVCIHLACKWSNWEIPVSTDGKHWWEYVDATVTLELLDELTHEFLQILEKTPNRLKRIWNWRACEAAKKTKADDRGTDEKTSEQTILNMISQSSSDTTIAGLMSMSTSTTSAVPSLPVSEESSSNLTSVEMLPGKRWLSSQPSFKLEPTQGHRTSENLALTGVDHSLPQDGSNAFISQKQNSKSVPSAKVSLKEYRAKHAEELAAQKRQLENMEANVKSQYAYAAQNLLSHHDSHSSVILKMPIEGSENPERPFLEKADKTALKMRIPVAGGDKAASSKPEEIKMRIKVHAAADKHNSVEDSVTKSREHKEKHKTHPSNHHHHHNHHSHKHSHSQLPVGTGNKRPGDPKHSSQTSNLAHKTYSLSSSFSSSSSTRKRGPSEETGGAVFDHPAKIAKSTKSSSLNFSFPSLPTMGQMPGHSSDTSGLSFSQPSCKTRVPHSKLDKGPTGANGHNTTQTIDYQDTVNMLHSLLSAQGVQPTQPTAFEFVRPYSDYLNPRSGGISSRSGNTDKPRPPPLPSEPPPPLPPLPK
Chain of CDK9/cyclin T1 (P50750 whole entry, the tested form may be a part): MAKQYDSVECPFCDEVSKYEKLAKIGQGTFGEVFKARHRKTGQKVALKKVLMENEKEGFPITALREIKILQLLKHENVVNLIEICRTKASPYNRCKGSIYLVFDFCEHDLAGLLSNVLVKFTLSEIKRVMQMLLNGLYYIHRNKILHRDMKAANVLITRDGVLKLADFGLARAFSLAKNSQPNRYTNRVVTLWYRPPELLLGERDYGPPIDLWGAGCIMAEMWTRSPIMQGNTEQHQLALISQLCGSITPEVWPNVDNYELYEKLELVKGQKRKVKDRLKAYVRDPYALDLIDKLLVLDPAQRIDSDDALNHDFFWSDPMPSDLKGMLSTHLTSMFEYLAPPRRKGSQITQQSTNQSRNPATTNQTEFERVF

| SMILES | inhibition of growth at 10 µM (SW-620) [%] | inhibition of growth at 10 µM (OVCAR-5) [%] | inhibition of growth at 10 µM (786-0) [%] | inhibition of growth at 10 µM (OVCAR-4) [%] | inhibition of growth at 10 µM (M14) [%] | inhibition of growth at 10 µM (A498) [%] | pIC50 (MCF7 [1]) | inhibition of growth at 10 µM (MDA-MB-435) [%] | inhibition of growth at 10 µM (HT-29) [%] | inhibition of growth at 10 µM (TK-10) [%] | inhibition of growth at 10 µM (EKVX) [%] | inhibition of growth at 10 µM (HL-60(TB)) [%] | inhibition of growth at 10 µM (UACC-62) [%] | pIC50 (MCF7 [2]) | inhibition of growth at 10 µM (RXF 393) [%] | pIC50 (MDA-MB-468 [3]) | pIC50 (CDK9/cyclin T1) | pIC50 (MDA-MB-468 [4]) | inhibition of growth at 10 µM (SF-268) [%] | inhibition of growth at 10 µM (HOP-92) [%] | other results |
| --- | --- | --- | --- | --- | --- | --- | --- | --- | --- | --- | --- | --- | --- | --- | --- | --- | --- | --- | --- | --- | --- |
| N#Cc1c(-c2ccc(Br)cc2)nc2c(/N=N/c3ccc(S(N)(=O)=O)cc3)c(N)nn2c1N | 56 | 28 | 30 | 39 | 59 | 35 | 5.32 | 44 | 57 | 27 | 29 | 62 | 28 | 5.12 | 58 | 5.17 | < 4.90 | 5.00 | 44 | 69 | inhibition of growth at 10 µM (ACHN): 29%; inhibition of growth at 10 µM (A549): 32%; inhibition of growth at 10 µM (HCC 2998): 38%; inhibition of growth at 10 µM (SF-295): 38%; inhibition of growth at 10 µM (NCI-H23): 36%; inhibition of growth at 10 µM (SR): 59%; inhibition of growth at 10 µM (SK-MEL-28): 37%; inhibition of growth at 10 µM (SNB-19): 38% |
| Cc1ccc(-c2nc3c(/N=N/c4ccc(S(N)(=O)=O)cc4)c(N)nn3c(N)c2C#N)cc1 | 83 | 21 | 35 | 48 | 54 | 41 | 5.17 | 48 | 64 | 34 | 30 | 97 | 47 | 4.82 | 72 | 5.86 | < 4.90 | 5.52 | 65 | 80 | inhibition of growth at 10 µM (SK-OV-3): 36%; inhibition of growth at 10 µM (UACC-257): 28%; inhibition of growth at 10 µM (ACHN): 100%; inhibition of growth at 10 µM (A549): 37%; inhibition of growth at 10 µM (HCT-15): 18%; inhibition of growth at 10 µM (HCC 2998): 48%; inhibition of growth at 10 µM (SF-295): 51%; inhibition of growth at 10 µM (NCI-H23): 56%; inhibition of growth at 10 µM (SR): 71%; inhibition of growth at 10 µM (SK-MEL-28): 47%; inhibition of growth at 10 µM (SNB-19): 42%; inhibition of growth at 10 µM (COLO 205): 86% |
| N#Cc1c(-c2ccc(Cl)cc2)nc2c(/N=N/c3ccc(S(N)(=O)=O)cc3)c(N)nn2c1N |  |  |  |  |  |  | 5.68 |  |  |  |  |  |  | 4.99 | 29 | 4.94 | < 4.90 | 4.71 | 23 | 29 | fold change (FC) (MCF7 [5]): 18; Activity (MCF7 [6]): Active; Activity (MCF7 [7]): 5.88%; Activity (MCF7 [8]): 8.2% |
